# Bioassay records: PubChem, Broad Institute
# Rtt109 HAT inh = inhibitors of C. albicans Rtt109/Vps75 HAT, primary screen, biochemical, ThioGlo CoA-SH fluorescence, plate reader. purified Rtt109/Vps75, 4 h. AID 540336, 2011. 0.16% of 330,000 active. inhibition, % at 34.9 µM. Histone acetyltransferase RTT109 (Candida albicans (strain SC5314 / ATCC MYA-2876)), …;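 active = inhibition of at least 50% in every replicate; inconclusive = best replicate reaches 50% inhibition but some replicates fall short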
# dFosB act = activators of delta FosB homodimer, primary screen, biochemical, fluorescence polarization, TAMRA-CDK5 oligo, single point | Protein FosB (Mus musculus), P13346 | purified delta FosB; percent of positive-control signal above neutral wells | activation, % at 25 µM | 0.99% of 340,000 active | AID 493131, 2011;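 active = mean activation above about 17%, with every replicate also reaching it, limit read from the data, passing the limit was not always enough; inconclusive = only one of the two conditions met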
# Target sequence (P13346 whole entry, looked up): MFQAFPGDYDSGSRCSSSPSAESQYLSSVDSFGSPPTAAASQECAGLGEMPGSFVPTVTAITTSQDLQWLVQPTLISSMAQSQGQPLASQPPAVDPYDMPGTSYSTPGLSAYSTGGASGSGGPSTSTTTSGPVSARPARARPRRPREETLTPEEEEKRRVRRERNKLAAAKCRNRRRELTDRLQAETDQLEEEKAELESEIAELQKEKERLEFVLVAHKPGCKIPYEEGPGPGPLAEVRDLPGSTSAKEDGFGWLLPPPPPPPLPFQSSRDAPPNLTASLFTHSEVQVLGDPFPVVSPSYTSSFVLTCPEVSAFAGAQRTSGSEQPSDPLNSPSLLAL
# Env fusion inh = inhibitors of HIV-1 Env-driven cell-cell fusion, primary screen, HeLa-JRFL effector, CEM21 target cells, luciferase; AID 651610, 2012; inhibition, % at 12.3 µM; 1.1% of 360,000 active;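 active = mean replicate inhibition score of at least 50 and every replicate individually at or above 50; inconclusive = only one of the two criteria met; inactive = mean below 50 and not all replicates reaching 50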;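 note: 0% = plate neutral controls and 100% = maraviroc near 300 nM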
# miR122 inh = miR-122 Renilla sensor signal increase in Huh7, primary screen, miR-122 inhibitor project, cell-based, single point, plate reader. Huh7 miR-122 Renilla luciferase sensor, 48 h; neutral wells = 0, positive control = 100. activation (reporter increase), % at 12.5 µM. 0.3% of 340,000 active. AID 602342, 2012;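 active = mean replicate activation score at least 90 and every replicate individually at or above 90; inconclusive = only one of the two criteria met; inactive = neither criterion met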;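 note: higher luciferase means less miR-122 activity so hits act as miR-122 inhibitors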
# Cneo AK release = Cryptococcus neoformans cell lysis inducers, primary screen, AK release luminescence, single concentration; AID 651654, 2012; C. neoformans lysis, adenylate kinase release luminescence, 4 h; normalised: neutral wells 0, clomiphene wells 100; lysis activity, % at 15 µM; 0.2% of 360,000 active;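 active = mean lysis activity across replicates of at least 80%, whatever share of replicates individually reach that level; inactive = mean lysis activity below 80%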
#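 read-out = cell lysis signal | test system = log-phase Cryptococcus neoformans yeast cells | input = cells at 5 × 10^6 per mL | medium = fresh YPD growth medium | signal = luminescent adenylate kinase detection reagent | timing = 4 h at 37 °C static, read 1 h later | dosing = single dose | controls = Clomiphene as positive lysis control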
# INS-1E GSIS act = GLuc luminescence reporter in INS-1E cells, primary screen for activators of glucose-dependent secretion of insulin. INS-1E GLuc reporter insulin secretion, 2-3 h. activation, % at 16.6 µM. 0.61% of 370,000 active;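 active = lowest replicate activation of at least 40%, so every replicate reaches that level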;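 note: 0% = median of neutral control wells and 100% = median of IBMX positive control wells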
# The depositor's hits bear a star; ? = inconclusive; · = no result given; + = active, no number; [ ] = remark or other dose. A selection: hits, their analogues and other compounds. The true share with any hit is near 2.4%.
SMILES,Rtt109 HAT inh,dFosB act,Env fusion inh,miR122 inh,Cneo AK release,INS-1E GSIS act
Cc1ccc(S(=O)(=O)c2ccc([N+](=O)[O-])o2)cc1,0,4,-198,·,·,99*
O=C(Nc1nncs1)C1c2ccccc2Oc2ccccc21,-2,3,59*,·,·,-23
OC(CNCC1CCCO1)Cn1c2ccc(Cl)cc2c2cc(Cl)ccc21 (stereo not given),?,-76,-2,-27,9,·
CCS(=O)(=O)c1nc(S(=O)(=O)c2ccc(C)cc2)c(N2CCCC2)s1,10,-6,1,27,-4,6
C[C@@H]1CN([C@@H](C)CO)C(=O)c2cc(NC(=O)Cc3ccccc3)ccc2O[C@@H](C)CCCCO[C@H]1CN(C)CC1CCCCC1,·,·,4[16.7 µM],-1[16.7 µM],0,-9
CCOc1ccc(Br)cc1S(=O)(=O)Nc1ccc(Cl)c(S(=O)(=O)N(C)C)c1,9,-2,·,0,-2,-15
CO[C@H]1CN(C)C(=O)c2ccc(NC(=O)Nc3cc(F)ccc3F)cc2OC[C@H](C)N(C(=O)c2ccccn2)C[C@@H]1C,·,·,·,·,·,-6
Cc1ccccc1C(=O)N1CCN(c2ccc(NC(=O)c3ccc4c(c3)OCCO4)cc2)CC1,-9,-6,47,·,1,-14
Cc1cccc(CN2CCN(CC(=O)NCCCN3CCN(c4ccc(F)cc4)CC3)C2=O)c1,8,-3,59*,-2,-3,·
N=c1n(CC(=O)c2ccc(Br)s2)c2ccccc2n1Cc1ccccc1,?,25*,-36,-35,2,-55
CC(C)NC(=O)C1(C)CCN1Cc1ccc(-c2ccccc2)cc1 (stereo not given),·,·,57*,·,-7,3
CCC(=O)N1[C@@H]2Cn3c(ccc(C4=CCCCC4)c3=O)[C@H]1[C@@H](C(=O)N[C@H](C)c1ccccc1)[C@@H]2CO,·,·,·,-5[16.7 µM],93*,-5
CN(Cc1c(C(=O)N/N=C/c2cccc(O)c2)nnn1-c1nonc1N)C1CCCCC1,13,-14,-9,-8,3,-8
COc1ccc(OC)c(Nc2nc(NCCO)c3ccccc3n2)c1,-3,31*,-115,-4,-1,13
COc1cc(/C=N/N=C(N)N)ccc1OCc1ccc(Cl)cc1,?,59*,-27,·,1,-20
C[C@@H]1CCCCO[C@@H](CN(C)C(=O)Nc2ccc3c(c2)OCO3)[C@@H](C)CN([C@@H](C)CO)C(=O)c2cc(NC(=O)NC3CCCCC3)ccc2O1,·,·,·,·,·,-1
COCCCN(C(=O)C1CCCCC1)c1c(N)n(Cc2ccccc2)c(=O)[nH]c1=O,-1,4,·,·,-2,0
Cc1sc(NC(=O)Cc2ccc3c(c2)OCO3)nc1-c1ccc2c(c1)CCN2C(=O)c1ccccc1F,-11,-8,74*,5,-3,-16
COc1ccc(S(=O)(=O)Nc2ccc3c(c2)CC(=O)N([C@H](C)CO)C[C@H](C)[C@H](CN(C)S(=O)(=O)c2ccc(OC)cc2)O3)cc1,·,·,56*[16.7 µM],4[16.7 µM],7,-16
COC(=O)c1ccc(C)c(-n2c(=O)n(Cc3ccccc3)c(=O)c3[nH]cnc32)c1,-6,-4,7,·,-5,44*
Cc1ccn2c(NC3CCCC3)c(-c3ccncc3)nc2c1,7,-1,7,2,1,4
C[C@@H]1CN([C@@H](C)CO)C(=O)c2cc(C#CC3CCCCC3)cnc2O[C@@H]1CN(C)C(=O)Cc1ccccn1,·,·,24[16.7 µM],-10[16.7 µM],-2,-7
COC(=O)[C@]1(Cc2ccccc2)N[C@H](CN(C)S(=O)(=O)c2ccc(C)cc2)[C@@H]2C(=O)N(Cc3ccccc3)C(=O)[C@@H]21,2,-1,1,1,0,31
CC(C)c1cc(NCCOCCO)n2c(nc3ccccc32)c1C#N,·,4,0,·,·,52*
CCc1nc(N)nc(N)c1-c1ccc(Cl)c(N=[N+]=[N-])c1,-5,4,44,1,·,50*
SMILES,Rtt109 HAT inh,dFosB act,Env fusion inh,miR122 inh,Cneo AK release,INS-1E GSIS act
CC[C@@H](C)[C@H](CNC)NC[C@@H](Cc1cccc2ccccc12)NCCc1cccc(C(F)(F)F)c1,19,19*,?,·,10,+
COc1ccc2c3c(n(C)c2c1)[C@H](CO)N(CC1CC1)CC31CCN(C(=O)Nc2ccc(F)cc2F)CC1,·,·,·,·,·,-9
Cc1cc(S(=O)(=O)Nc2cc(C)c(O)c(C)c2)c(C)s1,-6,-2,6,196*,0,·
Oc1ccc(C[C@H]2CN([C@@H](Cc3ccccc3)CN3CCCC3CN3C(=S)NC[C@@H]3Cc3ccccc3)C(=S)N2CC2CCCCC2)cc1 (stereo not given in full),·,·,-6,·,·,-11
CC(C)CC#Cc1ccc2c(c1)O[C@H](CN(C)C(=O)C1CCCCC1)[C@@H](C)CN([C@@H](C)CO)S2(=O)=O,·,·,22[16.7 µM],27[16.7 µM],1,55*
C[C@H]1CN([C@@H](C)CO)C(=O)Cc2cc(NC(=O)Nc3ccc(F)cc3)ccc2O[C@H]1CN(C)Cc1ccc(C(=O)Nc2ccccc2N)cc1,·,·,·,·,·,-17
C[C@@H]1CN(C)C(=O)c2cc([N+](=O)[O-])ccc2O[C@H]1CN(C)C(=O)OC(C)(C)C,·,·,·,·,·,2
Cc1cccc(C2Nc3ccccc3C(=O)N2c2ccccc2)n1 (stereo not given),8,-4,·,0,1,17
C[C@@H]1CCCCO[C@@H](CN(C)S(=O)(=O)c2ccc(Cl)cc2)[C@H](C)CN([C@H](C)CO)C(=O)c2cc(NS(=O)(=O)c3cccs3)ccc2O1,·,·,18[16.7 µM],-21[16.7 µM],-5,-9
Nc1nc(Nc2ccccc2)nc2ccccc12,6,0,-201,-2,-16,·
CCCC(=O)Nc1ccc2c(c1)C(=O)N(C)C[C@H](OC)[C@H](C)CN(C(=O)c1ccncc1)[C@H](C)CO2,·,·,8[16.7 µM],·,42,13
COc1ccccc1C=NNC(=O)NN=Cc1ccccc1OC,-4,-13,-13,2,-8,-12
O=C(CSc1nc2c(oc3ccccc32)c(=O)n1CC1CCCO1)NCc1ccccc1 (stereo not given),-3,1,13,-9,2,-22
Cc1cccc(-c2nnc(-c3cccc4ccccc34)o2)c1,8,-13,-135,146*,-29,12
CC(C)[C@@H]1C(=O)N[C@H](c2ccc3c(c2)OCO3)CC=CC[C@@H](C)Oc2ccccc2C(=O)N1C (mixture of isomers),·,·,·,·,·,-10
CCOC(=O)C1=C[C@@H](C(C)(C)C)N(S(=O)(=O)c2ccc(C)cc2)[C@H]1c1cccc(Cl)c1,·,·,33,3,0,6
COc1ccccc1C=NN=C(NN=Cc1ccccc1OC)NN=Cc1ccccc1OC,1,44*,·,-7,-2,13
